Paper PMC3674282 (Nature Communications, 2013)
Residue numbers refer to the chain shown, from its start.

Experiments:
human α7 nAChRs = human α7 nAChRs (Homo sapiens, UniProt P36544); assay: electrophysiology on Xenopus oocytes expressing human α7 nAChR; format: cell-based
solubility = format: physicochemical; conditions: in words
Ac-AChBP [1] = biological target: T1, Ac-AChBP (Aplysia californica, UniProt Q8WSF8); assay: isothermal titration calorimetry; format: binding; conditions: 25°, PBS
T1 sequence (Q8WSF8 20-236): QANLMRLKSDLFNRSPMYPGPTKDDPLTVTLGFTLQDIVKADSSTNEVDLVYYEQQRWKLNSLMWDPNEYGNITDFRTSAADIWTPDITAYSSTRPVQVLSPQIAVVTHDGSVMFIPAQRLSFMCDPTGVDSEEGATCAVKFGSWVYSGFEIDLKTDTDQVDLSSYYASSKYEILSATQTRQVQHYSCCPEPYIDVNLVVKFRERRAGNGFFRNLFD
Procedure, shortened: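 The protein was dialysed into PBS and the test compound was dissolved in the same buffer. Titrations ran on a VP-ITC microcalorimeter at 25°. Heat of dilution from ligand titrated into buffer alone was subtracted as background. Data were fitted by non-linear least squares to a one-set-of-sites model.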

Ac-AChBP [2] = biological target: T1, Ac-AChBP; assay: titration of AO with Ac-AChBP by AO fluorescence quenching; format: binding; conditions: AO 100 μM titrated with Ac-AChBP, absence of nicotine
Procedure, shortened: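 Test compound at 100 μM was titrated with increasing Ac-AChBP. Its own fluorescence was monitored with excitation at 495 nm and emission at 525 nm (slit 10 nm). A competition arm, where indicated, included 1 mM nicotine.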

Ac-AChBP [3] = biological target: T1, Ac-AChBP; assay: affinity by tryptophan fluorescence quenching; format: binding
Procedure, shortened: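 Untagged wild-type Ac-AChBP, purified from Sf21 insect cells, at 1 μM in binding sites, equilibrated with a dilution series of test compound for 1 h. Tryptophan fluorescence read on a plate reader: excitation 280 nm, emission 340 nm (slit 8 nm). Data normalised and pKi obtained by fitting a sigmoidal dose–response curve.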

Ac-AChBP [4] = biological target: T1, Ac-AChBP; assay: equilibrium titration of binding sites by tryptophan fluorescence quenching; conditions: Ac-AChBP 20 μM binding sites
Procedure, shortened: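 Ac-AChBP (20 μM in binding sites) was titrated with rising test compound until quenching fell below 8%. Tryptophan emission was read at 340 nm with excitation at 280 nm. Stoichiometry came from a straight line fitted through the average of the plateau points.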

Ac-AChBP Y186A = biological target: T2, Ac-AChBP Y186A (Aplysia californica, UniProt Q8WSF8, Y205A); assay: radioligand displacement on mutant Ac-AChBP Y186A; format: binding; conditions: Y186 mutated to alanine
T2 sequence (Q8WSF8 20-236 Y205A): T1 sequence (Q8WSF8 20-236) with Y186A

human α7 nAChR = human α7 nAChR (Homo sapiens, UniProt P36544); assay: radioligand displacement; format: binding
Sequence of human α7 nAChR (P36544 23-502): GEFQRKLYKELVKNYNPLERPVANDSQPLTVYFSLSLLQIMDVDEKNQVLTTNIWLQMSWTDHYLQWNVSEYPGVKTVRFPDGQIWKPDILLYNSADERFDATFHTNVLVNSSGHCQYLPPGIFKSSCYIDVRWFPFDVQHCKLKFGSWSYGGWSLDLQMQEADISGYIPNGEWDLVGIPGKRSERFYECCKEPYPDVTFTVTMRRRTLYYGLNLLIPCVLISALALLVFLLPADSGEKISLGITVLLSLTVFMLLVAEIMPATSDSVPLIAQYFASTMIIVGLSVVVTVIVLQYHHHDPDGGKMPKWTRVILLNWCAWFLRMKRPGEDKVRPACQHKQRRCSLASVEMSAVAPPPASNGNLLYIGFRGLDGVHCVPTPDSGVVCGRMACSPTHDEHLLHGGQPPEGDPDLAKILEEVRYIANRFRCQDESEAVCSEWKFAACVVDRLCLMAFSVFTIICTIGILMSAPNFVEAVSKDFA
Procedure, shortened: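 SH-SY5Y neuroblastoma cells expressing human α7 nAChR were washed three times, stored as frozen pellets at −80 °C, then resuspended in ice-cold buffer and sonicated. Incubation used PBS/20 mM Tris pH 7.4/0.05% Tween, test compound at 10−3–10−11 M and [3H]MLA at 2 nM final, for 1.5 h at room temperature with shaking and protected from light. Bound label was collected on PEI-pretreated GF/C filters, washed with ice-cold 50 mM Tris pH 7.4 and counted. Curves were fitted by non-linear least squares; mean±s.e.m. of ≥3 independent experiments.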

Ac-AChBP Y193A = biological target: T3, Ac-AChBP Y193A (Aplysia californica, UniProt Q8WSF8, Y212A); assay: radioligand displacement on mutant Ac-AChBP Y193A; format: binding; conditions: Y193 mutated to alanine
T3 sequence (Q8WSF8 20-236 Y212A): T1 sequence (Q8WSF8 20-236) with Y193A

Ac-AChBP [5] = biological target: T1, Ac-AChBP; assay: biochemical; format: binding

Sequence of human α7 nAChRs (P36544 23-502): as above

In the case of `CN(C)c1ccc2cc3ccc(N(C)C)cc3nc2c1` [AO, acridine orange], the IC50 (human α7 nAChRs) is reported as 7.3 µM, the solubility (solubility) is reported as “highly soluble” and the “stoichiometric ratio (n) by ITC” value (Ac-AChBP [1]; 0.5 mM ligand into 20 μM Ac-AChBP) is reported as 3–4. The Kd (Ac-AChBP [1]; Kd by ITC) was 1860 nM, the “stoichiometric ratio at which Ac-AChBP quenched AO fluorescence” value (Ac-AChBP [2]) was 0.3 and the Ki (Ac-AChBP [3]) was 1580 nM.

In the case of `Nc1nc(-c2cccnc2)cc2ccccc12` [compound 3, 1-Amino-3-(3-pyridyl)isoquinoline], the “stoichiometric ratio ligand/AChBP (ligands per protomer/binding site)” value (Ac-AChBP [4]) is reported as “multiple copies”.

With `Nc1nc(-c2ccccn2)cc2ccccc12` [compound 2, 1-Amino-3-(2-pyridyl)isoquinoline] the “stoichiometric ratio ligand/AChBP (ligands per protomer/binding site)” value (Ac-AChBP [4]) was “multiple copies”.

In the case of `Cc1cc(C)nc(C(=N)Nc2nc(-c3ccccn3)cc3ccccc23)n1` [VUF9432, 4,6-dimethyl-N-(3-(pyridin-2-yl)isoquinoline-1-yl)-pyrimidine-2-carboximidamide], the “affinity for Ac-AChBP Y186A mutant” value (Ac-AChBP Y186A) is reported as “loss of affinity”, the “pKi for α7 nAChR” value (human α7 nAChR; [3H]MLA displacement, radioligand not fully displaced) is reported as “around five” and the “displacement of [3H]MLA at the highest concentration tested” value (human α7 nAChR; highest concentration tested) is reported as “not fully displaced”. The “effect on α7 nAChR expressed in oocytes” value (human α7 nAChRs; data not shown) was “did not observe any effect”, the “affinity for Ac-AChBP Y193A mutant” value (Ac-AChBP Y193A) was “loss of affinity” and the solubility (solubility) was “not very soluble”. For the same compound, the Ki (Ac-AChBP [5]) was 11 µM and the “stoichiometric ratio ligand/AChBP (ligands per protomer/binding site)” value (Ac-AChBP [4]) was “three”.
